From ChEMBL document CHEMBL1147330, “Cytotoxic and antimalarial bisbenzylisoquinoline alkaloids from Cyclea barbata” (1993)
In brackets after ≈: the same amount, converted by molar mass.

System: not listed separately
Assay: Cytotoxicity against human multidrug-sensitive KB3 cells
Type: functional
Details: read-out: ED50 (the source's name)
COc1ccc2cc1Oc1ccc(cc1)C[C@H]1c3cc(c(OC)cc3CCN1C)Oc1c(OC)c(OC)cc3c1[C@H](C2)N(C)CC3 [FANCHININ] gave an EC50 of 2.1 µg/mL (≈ 3.37 µM). In the case of COc1ccc2cc1Oc1ccc(cc1)C[C@@H]1c3cc(c(OC)cc3CCN1C)Oc1c(O)c(OC)cc3c1[C@@H](C2)N(C)CC3, the EC50 is reported as 9.8 µg/mL (≈ 16.1 µM). With C=C[C@H]1CN2CC[C@H]1C[C@H]2[C@H](O)c1ccnc2ccc(OC)cc12 [QUININE] the EC50 was > 20 µg/mL. Compound COc1ccc2cc1Oc1ccc(cc1)C[C@H]1c3c(cc(OC)c(O)c3Oc3cc4c(cc3OC)CCN(C)[C@@H]4C2)CCN1C [HOMOAROMOLINE] has an EC50 of 3.6 µg/mL (≈ 5.91 µM). For COc1ccc2cc1Oc1ccc(cc1)C[C@H]1c3cc(c(OC)cc3CCN1C)Oc1c(O)c(OC)cc3c1[C@@H](C2)N(C)CC3, the EC50 was 3.4 µg/mL (≈ 5.59 µM). COc1ccc2cc1Oc1ccc(cc1)C[C@H]1c3c(cc(OC)c(O)c3Oc3cc4c(cc3OC)CCN(C)[C@H]4C2)CCN1C showed an EC50 of 2.2 µg/mL (≈ 3.61 µM).

System: not listed separately
Assay: Cytotoxicity against human multidrug-resistant KBV1 cells
Type: functional
Details: KB-V1, read-out: ED50 (the source's name)
In the case of COc1ccc2cc1Oc1ccc(cc1)C[C@H]1c3cc(c(OC)cc3CCN1C)Oc1c(OC)c(OC)cc3c1[C@H](C2)N(C)CC3 [FANCHININ], the EC50 is reported as 3.7 µg/mL (≈ 5.94 µM). For COc1ccc2cc1Oc1ccc(cc1)C[C@@H]1c3cc(c(OC)cc3CCN1C)Oc1c(O)c(OC)cc3c1[C@@H](C2)N(C)CC3, the EC50 was 11 µg/mL (≈ 18.1 µM). With C=C[C@H]1CN2CC[C@H]1C[C@H]2[C@H](O)c1ccnc2ccc(OC)cc12 [QUININE] the EC50 was > 20 µg/mL. COc1ccc2cc1Oc1ccc(cc1)C[C@H]1c3c(cc(OC)c(O)c3Oc3cc4c(cc3OC)CCN(C)[C@@H]4C2)CCN1C [HOMOAROMOLINE] showed an EC50 of 15 µg/mL (≈ 24.6 µM). With COc1ccc2cc1Oc1ccc(cc1)C[C@H]1c3cc(c(OC)cc3CCN1C)Oc1c(O)c(OC)cc3c1[C@@H](C2)N(C)CC3 the EC50 was 11 µg/mL (≈ 18.1 µM). In the case of COc1ccc2cc1Oc1ccc(cc1)C[C@H]1c3c(cc(OC)c(O)c3Oc3cc4c(cc3OC)CCN(C)[C@H]4C2)CCN1C, the EC50 is reported as 4.4 µg/mL (≈ 7.23 µM).

System: P388
Assay: Cytotoxicity against mouse P388 cells
Type: functional
Details: read-out: ED50 (the source's name)
In the case of COc1ccc2cc1Oc1ccc(cc1)C[C@H]1c3cc(c(OC)cc3CCN1C)Oc1c(OC)c(OC)cc3c1[C@H](C2)N(C)CC3 [FANCHININ], the EC50 is reported as 0.4 µg/mL (≈ 0.642 µM). Compound COc1ccc2cc1Oc1ccc(cc1)C[C@@H]1c3cc(c(OC)cc3CCN1C)Oc1c(O)c(OC)cc3c1[C@@H](C2)N(C)CC3 has an EC50 of 0.25 µg/mL (≈ 0.411 µM). In the case of C=C[C@H]1CN2CC[C@H]1C[C@H]2[C@H](O)c1ccnc2ccc(OC)cc12 [QUININE], the EC50 is reported as > 5 µg/mL. In the case of COc1ccc2cc1Oc1ccc(cc1)C[C@H]1c3c(cc(OC)c(O)c3Oc3cc4c(cc3OC)CCN(C)[C@@H]4C2)CCN1C [HOMOAROMOLINE], the EC50 is reported as 0.31 µg/mL (≈ 0.509 µM). In the case of COc1ccc2cc1Oc1ccc(cc1)C[C@H]1c3cc(c(OC)cc3CCN1C)Oc1c(O)c(OC)cc3c1[C@@H](C2)N(C)CC3, the EC50 is reported as 0.36 µg/mL (≈ 0.591 µM). COc1ccc2cc1Oc1ccc(cc1)C[C@H]1c3c(cc(OC)c(O)c3Oc3cc4c(cc3OC)CCN(C)[C@H]4C2)CCN1C gave an EC50 of 0.57 µg/mL (≈ 0.936 µM).

System: Plasmodium falciparum
Assay: Antimalarial activity against chloroquine-resistant Plasmodium falciparum W2 infected type A+ human erythrocytes by [3H]hypoxanthine uptake
Type: functional
Details: read-out: ED50 (the source's name)
In short: (§1)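 P. falciparum (chloroquine-sensitive D-6, chloroquine-resistant W-2) in type A+ human erythrocytes, 6% hematocrit, RPMI-1640 with 32 mM NaHCO3, 25 mM HEPES, 10% heat-inactivated A+ human plasma; 5% O2/5% CO2/90% N2, 37°. Test compounds in duplicate at 125,000–3 ng/ml; quinine control 250–0.3 ng/ml. ED50 = 50% inhibition of parasite [3H]hypoxanthine incorporation vs zero-drug controls, by non-linear regression.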
COc1ccc2cc1Oc1ccc(cc1)C[C@H]1c3cc(c(OC)cc3CCN1C)Oc1c(OC)c(OC)cc3c1[C@H](C2)N(C)CC3 [FANCHININ] gave an EC50 of 0.16 µg/mL (≈ 0.257 µM). In the case of COc1ccc2cc1Oc1ccc(cc1)C[C@@H]1c3cc(c(OC)cc3CCN1C)Oc1c(O)c(OC)cc3c1[C@@H](C2)N(C)CC3, the EC50 is reported as 0.164 µg/mL (≈ 0.269 µM). C=C[C@H]1CN2CC[C@H]1C[C@H]2[C@H](O)c1ccnc2ccc(OC)cc12 [QUININE] showed an EC50 of 0.0308 µg/mL (≈ 0.0949 µM). In the case of COc1ccc2cc1Oc1ccc(cc1)C[C@H]1c3c(cc(OC)c(O)c3Oc3cc4c(cc3OC)CCN(C)[C@@H]4C2)CCN1C [HOMOAROMOLINE], the EC50 is reported as 0.451 µg/mL (≈ 0.741 µM). For COc1ccc2cc1Oc1ccc(cc1)C[C@H]1c3cc(c(OC)cc3CCN1C)Oc1c(O)c(OC)cc3c1[C@@H](C2)N(C)CC3, the EC50 was 0.078 µg/mL (≈ 0.128 µM). COc1ccc2cc1Oc1ccc(cc1)C[C@H]1c3c(cc(OC)c(O)c3Oc3cc4c(cc3OC)CCN(C)[C@H]4C2)CCN1C gave an EC50 of 0.0406 µg/mL (≈ 0.0667 µM).

System: Plasmodium falciparum
Assay: Antimalarial activity against chloroquine-sensitive Plasmodium falciparum D6 infected type A+ human erythrocytes by [3H]hypoxanthine uptake
Type: functional
Details: read-out: ED50 (the source's name)
In short: as §1
In the case of COc1ccc2cc1Oc1ccc(cc1)C[C@H]1c3cc(c(OC)cc3CCN1C)Oc1c(OC)c(OC)cc3c1[C@H](C2)N(C)CC3 [FANCHININ], the EC50 is reported as 0.179 µg/mL (≈ 0.287 µM). For COc1ccc2cc1Oc1ccc(cc1)C[C@@H]1c3cc(c(OC)cc3CCN1C)Oc1c(O)c(OC)cc3c1[C@@H](C2)N(C)CC3, the EC50 was 0.0527 µg/mL (≈ 0.0866 µM). Compound C=C[C@H]1CN2CC[C@H]1C[C@H]2[C@H](O)c1ccnc2ccc(OC)cc12 [QUININE] has an EC50 of 0.0076 µg/mL (≈ 0.0234 µM). COc1ccc2cc1Oc1ccc(cc1)C[C@H]1c3c(cc(OC)c(O)c3Oc3cc4c(cc3OC)CCN(C)[C@@H]4C2)CCN1C [HOMOAROMOLINE] gave an EC50 of 0.232 µg/mL (≈ 0.381 µM). For COc1ccc2cc1Oc1ccc(cc1)C[C@H]1c3cc(c(OC)cc3CCN1C)Oc1c(O)c(OC)cc3c1[C@@H](C2)N(C)CC3, the EC50 was 0.0651 µg/mL (≈ 0.107 µM). COc1ccc2cc1Oc1ccc(cc1)C[C@H]1c3c(cc(OC)c(O)c3Oc3cc4c(cc3OC)CCN(C)[C@H]4C2)CCN1C showed an EC50 of 0.029 µg/mL (≈ 0.0476 µM).
